Laboratory results reported in ChEMBL document CHEMBL4049434, “Radiolabeled Dibenzodiazepinone-Type Antagonists Give Evidence of Dualsteric Binding at the M2 Muscarinic Acetylcholine Receptor” (J Med Chem, 2017).
Active and inactive are the calls of the source. The rule behind the calls is not given here.

Key:
[1] = molecular target: Muscarinic acetylcholine receptor M2 (Homo sapiens) (UniProt P08172); assay: Displacement of [3H]UNSW-MK259 from human muscarinic acetylcholine receptor M2 expressed in CHOK9 cells at <100 uM after 3 hrs by liquid scintillation counting assay
[2] = molecular target: Muscarinic acetylcholine receptor M2 (Homo sapiens) (UniProt P08172); assay: Displacement of [3H]NMS from human muscarinic acetylcholine receptor M2 expressed in CHOK9 cells at <100 uM after 3 hrs by liquid scintillation counting assay
[3] = molecular target: T1, Muscarinic acetylcholine receptor M2 (Homo sapiens, UniProt P08172); assay: (§1) Binding affinity to human muscarinic acetylcholine receptor M2 expressed in live adherent CHOK9 cells after 2 hrs by liquid scintillation counting assay; assay type: cell-based
T1 sequence (P08172 whole entry): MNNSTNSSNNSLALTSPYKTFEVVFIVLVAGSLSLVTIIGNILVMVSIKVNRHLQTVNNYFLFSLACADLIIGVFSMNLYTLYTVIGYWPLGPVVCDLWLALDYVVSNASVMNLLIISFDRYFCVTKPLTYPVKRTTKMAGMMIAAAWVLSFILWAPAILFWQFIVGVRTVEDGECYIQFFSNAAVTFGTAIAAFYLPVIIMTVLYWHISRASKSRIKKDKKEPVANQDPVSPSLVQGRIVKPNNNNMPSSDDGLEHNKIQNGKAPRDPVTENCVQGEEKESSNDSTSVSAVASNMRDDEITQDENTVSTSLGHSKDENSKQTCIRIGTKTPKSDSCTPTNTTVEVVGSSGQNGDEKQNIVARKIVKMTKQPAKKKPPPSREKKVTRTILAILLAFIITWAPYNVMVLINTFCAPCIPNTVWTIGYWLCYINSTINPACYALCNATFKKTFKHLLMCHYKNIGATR
How it was run: (§2)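 Live adherent CHO-hM2 cells in L15 medium with 1% BSA, 23 ± 1 °C, 2 h incubation. Competition at 2 nM radioligand; additional 4, 8, 15 and 30 nM in W84 experiments. […] Saturation data fitted one-site; competition by four-parameter logistic fits; at least three experiments in triplicate.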

[4] = molecular target: T1, Muscarinic acetylcholine receptor M2; assay: Ratio of binding affinity to human muscarinic acetylcholine receptor M2 expressed in CHOK9 cells assessed as dissociation rate constant to binding affinity to human muscarinic acetylcholine receptor M2 expressed in CHOK9 cells assessed as association rate constant; assay type: cell-based
[5] = molecular target: T1, Muscarinic acetylcholine receptor M2; assay: Binding affinity to human muscarinic acetylcholine receptor M2 expressed in live adherent CHOK9 cells assessed as saturation binding after 2 hrs by liquid scintillation counting assay
[6] = molecular target: T1, Muscarinic acetylcholine receptor M2; assay: Displacement of [3H]NMS from human muscarinic acetylcholine receptor M2 expressed in CHOK9 cells after 3 hrs by liquid scintillation counting assay; assay type: cell-based
[7] = molecular target: T1, Muscarinic acetylcholine receptor M2; assay: Displacement of [3H]UNSW-MK259 from human muscarinic acetylcholine receptor M2 expressed in CHOK9 cells after 3 hrs by liquid scintillation counting assay; assay type: cell-based
[8] = molecular target: T1, Muscarinic acetylcholine receptor M2; assay: Displacement of [3H]NMS from human muscarinic acetylcholine receptor M2
How it was run: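 Competition binding at intact adherent CHO-K9 cells stably expressing human M2R. Cells were incubated with [3H]NMS 0.2 nM (final) and competitor for 3 h at 23 ± 1 °C in Leibovitz L-15 medium with 1% BSA. […] Curves were fitted by four-parameter logistic fits. Replicates: 3 to 9 independent experiments, each in triplicate.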

[9] = molecular target: T1, Muscarinic acetylcholine receptor M2; assay: Displacement of [3H]UR-AP060 from human muscarinic acetylcholine receptor M2 expressed in CHOK9 cell homogenate after 3 hrs by liquid scintillation counting assay
[10] = molecular target: Muscarinic acetylcholine receptor M3 (Homo sapiens, UniProt P20309); assay: Displacement of [3H]NMS from human muscarinic acetylcholine receptor M3 expressed in CHOK9 cells after 3 hrs by liquid scintillation counting assay; assay type: cell-based
Chain of Muscarinic acetylcholine receptor M3 (P20309 whole entry): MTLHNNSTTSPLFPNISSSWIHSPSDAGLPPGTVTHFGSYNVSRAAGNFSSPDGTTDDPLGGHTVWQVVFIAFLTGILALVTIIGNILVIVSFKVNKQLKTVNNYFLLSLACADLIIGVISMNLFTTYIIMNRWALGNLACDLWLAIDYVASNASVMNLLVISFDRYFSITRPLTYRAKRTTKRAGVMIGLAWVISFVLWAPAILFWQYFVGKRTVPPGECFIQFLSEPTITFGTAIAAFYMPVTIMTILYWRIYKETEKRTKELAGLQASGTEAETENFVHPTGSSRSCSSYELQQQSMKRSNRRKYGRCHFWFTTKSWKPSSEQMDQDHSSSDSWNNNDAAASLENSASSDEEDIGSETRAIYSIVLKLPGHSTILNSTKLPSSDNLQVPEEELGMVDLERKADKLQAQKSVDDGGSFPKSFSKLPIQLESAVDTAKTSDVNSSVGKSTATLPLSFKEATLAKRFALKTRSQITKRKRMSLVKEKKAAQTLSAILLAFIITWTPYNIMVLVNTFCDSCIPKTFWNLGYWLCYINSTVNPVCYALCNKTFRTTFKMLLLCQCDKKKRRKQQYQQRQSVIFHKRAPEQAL

[11] = molecular target: T2, Muscarinic acetylcholine receptor M2 (Homo sapiens) (UniProt P08172); assay: Binding affinity to human muscarinic acetylcholine receptor M2 expressed in live adherent CHOK9 cells at Kd in presence of 500-fold excess atropine after 2 hrs by liquid scintillation counting assay relative to control; assay type: cell-based; conditions: tested as the 3H-labelled form
T2 sequence (whole entry): T1 sequence (P08172 whole entry)
How it was run: as §2

[12] = molecular target: T3, Muscarinic acetylcholine receptor M1 (Homo sapiens, UniProt P11229); assay: Displacement of [3H]NMS from human muscarinic acetylcholine receptor M1 expressed in CHOK9 cells after 3 hrs by liquid scintillation counting assay; assay type: cell-based
T3 sequence (P11229 whole entry): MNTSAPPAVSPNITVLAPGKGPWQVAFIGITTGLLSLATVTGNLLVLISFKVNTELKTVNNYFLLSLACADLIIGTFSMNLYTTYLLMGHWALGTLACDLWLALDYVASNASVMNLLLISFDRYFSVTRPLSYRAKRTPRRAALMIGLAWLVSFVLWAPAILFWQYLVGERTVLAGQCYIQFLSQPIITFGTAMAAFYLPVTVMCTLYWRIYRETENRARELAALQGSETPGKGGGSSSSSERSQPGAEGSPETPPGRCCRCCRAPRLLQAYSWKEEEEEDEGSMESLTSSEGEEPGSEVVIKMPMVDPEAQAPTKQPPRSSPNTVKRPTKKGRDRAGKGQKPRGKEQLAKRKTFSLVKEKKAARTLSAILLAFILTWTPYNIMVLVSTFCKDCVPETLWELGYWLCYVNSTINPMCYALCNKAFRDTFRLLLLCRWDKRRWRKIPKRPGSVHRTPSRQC

[13] = molecular target: T4, Muscarinic acetylcholine receptor M4 (Homo sapiens, UniProt P08173); assay: Displacement of [3H]NMS from human muscarinic acetylcholine receptor M4 expressed in CHOK9 cells after 3 hrs by liquid scintillation counting assay; assay type: cell-based
T4 sequence (P08173 whole entry): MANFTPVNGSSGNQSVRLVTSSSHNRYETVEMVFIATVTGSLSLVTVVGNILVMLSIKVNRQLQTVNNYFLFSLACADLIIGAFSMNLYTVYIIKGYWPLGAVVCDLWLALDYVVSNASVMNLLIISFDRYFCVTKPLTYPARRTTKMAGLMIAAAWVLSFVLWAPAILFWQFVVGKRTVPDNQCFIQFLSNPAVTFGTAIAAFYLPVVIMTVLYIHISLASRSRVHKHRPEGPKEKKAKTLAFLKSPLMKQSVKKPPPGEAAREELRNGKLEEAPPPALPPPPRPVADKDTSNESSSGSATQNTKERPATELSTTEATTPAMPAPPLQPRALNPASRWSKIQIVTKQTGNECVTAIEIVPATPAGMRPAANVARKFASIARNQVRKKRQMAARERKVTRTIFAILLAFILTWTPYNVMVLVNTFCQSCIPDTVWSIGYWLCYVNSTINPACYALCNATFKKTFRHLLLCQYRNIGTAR

[14] = molecular target: T2, Muscarinic acetylcholine receptor M2 (Homo sapiens); assay: as §1; assay type: cell-based; conditions: tested as the 3H-labelled form
How it was run: as §2

[15] = molecular target: T2, Muscarinic acetylcholine receptor M2 (Homo sapiens); assay: Binding affinity to human muscarinic acetylcholine receptor M2 expressed in CHOK9 cell homogenates at Kd in presence of 500-fold excess atropine after 2 hrs by liquid scintillation counting assay relative to control; conditions: tested as the 3H-labelled form
How it was run: (§3)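 CHO-hM2 cell homogenates (25–30 μg protein/well) in L15 medium with 1% BSA, 23 ± 1 °C, 2 h with tritiated dimeric radioligand. Competition used 0.5 nM radioligand; additional 0.4, 1, 2 and 4 nM in W84 experiments. […] Four-parameter logistic fits; at least three experiments in triplicate.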

[16] = molecular target: T5, Muscarinic acetylcholine receptor M5 (Homo sapiens, UniProt P08912); assay: Displacement of [3H]NMS from human muscarinic acetylcholine receptor M5 expressed in CHOK9 cells after 3 hrs by liquid scintillation counting assay; assay type: cell-based
T5 sequence (P08912 whole entry): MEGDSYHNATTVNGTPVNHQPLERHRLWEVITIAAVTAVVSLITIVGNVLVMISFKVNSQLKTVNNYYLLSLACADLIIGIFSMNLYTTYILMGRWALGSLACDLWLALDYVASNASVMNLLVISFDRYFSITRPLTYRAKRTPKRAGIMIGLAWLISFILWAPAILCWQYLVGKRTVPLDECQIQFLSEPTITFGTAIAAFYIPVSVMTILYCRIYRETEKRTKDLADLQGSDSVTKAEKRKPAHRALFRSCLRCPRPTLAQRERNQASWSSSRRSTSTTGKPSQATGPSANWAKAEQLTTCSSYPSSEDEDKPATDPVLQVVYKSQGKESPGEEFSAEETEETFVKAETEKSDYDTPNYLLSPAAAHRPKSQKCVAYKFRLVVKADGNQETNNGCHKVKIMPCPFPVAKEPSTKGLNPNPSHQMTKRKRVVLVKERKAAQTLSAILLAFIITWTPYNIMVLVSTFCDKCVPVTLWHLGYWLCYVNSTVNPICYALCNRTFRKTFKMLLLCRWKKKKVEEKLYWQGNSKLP

[17] = Chemical stability of the compound in PBS buffer at pH 7.4 after 48 hrs by HPLC analysis; assay type: physicochemical; conditions: pH 7.4, 48 h
How it was run: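 Compound at 100 μM final (from 10 mM stock) in PBS pH 7.4 at 22 ± 1 °C; samples taken at 0, 24 and 48 h, mixed with acetonitrile/1% aq TFA 2:8, analysed by RP-HPLC at 220 nm.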

[18] = molecular target: T2, Muscarinic acetylcholine receptor M2 (Homo sapiens); assay: Binding affinity to human muscarinic acetylcholine receptor M2 expressed in CHOK9 cell homogenate after 2 hrs by liquid scintillation counting assay; conditions: tested as the 3H-labelled form
How it was run: as §3

CCC(=O)NCCNC(=O)CCc1c[nH]cn1
inhibition [1]: inactive | inhibition [2]: inactive

[3H]CC([3H])C(=O)NCCNC(=O)CCc1cn(CCCCC2CCN(CC(=O)N3c4ccccc4NC(=O)c4ccccc43)CC2)cn1 (centres undefined)
Kd [3]: 0.87 nM | Kd [4]: 0.7 nM | Kd [5]: 0.87 nM | Ki ([6]; read-out: Ki): 0.76 nM

O=C1CCCN1CC#CCN1CCCC1 [OXOTREMORINE]
Ki [7]: 148 nM | Ki [8]: 251 to 10000 nM | Ki [9]: 10000 nM

CCC(=O)NC1CN(CCCCC2CCN(CC(=O)N3c4ccccc4NC(=O)c4ccccc43)CC2)CCN(CCCCC2CCN(CC(=O)N3c4ccccc4NC(=O)c4ccccc43)CC2)C1.O=C(O)C(F)(F)F.O=C(O)C(F)(F)F.O=C(O)C(F)(F)F.O=C(O)C(F)(F)F
Ki [10]: 200 nM | Activity [11]: > 60% | Ki [12]: 7.08 nM | Ki [13]: 3.63 nM | Bmax (disintegrations/minute) [14]: 3800 | Activity [15]: < 15% | Ki [16]: 77.6 nM | Stability [17]: Stable | Bmax (disintegrations/minute) [18]: 4900 | Ki ([6]; read-out: pKi (converted)): 0.708 nM
